Results taken from publication PMC8035306 (Journal of medicinal chemistry, 2021).

Legend:
HEK293T = test: Cell viability assay; assay type: cell-based; settings: up to 10 μM, 3 days treatment
Method in brief: (§1)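 Cells seeded at 1 × 10^4 per well and left 24 h, then exposed for 3 days to serially diluted test compound starting at 10 μM. CCK-8 (WST-8) reagent added, followed by 4 h at 37 °C; absorbance read at 450 nm. Results given as average ± SD of three replicate experiments.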

PRMT6 [1] = biological target: T1, PRMT6 (Homo sapiens, UniProt Q96LA8); test: PRMT6 radiometric biochemical assay, 2 h preincubation
T1 sequence (Q96LA8 whole entry): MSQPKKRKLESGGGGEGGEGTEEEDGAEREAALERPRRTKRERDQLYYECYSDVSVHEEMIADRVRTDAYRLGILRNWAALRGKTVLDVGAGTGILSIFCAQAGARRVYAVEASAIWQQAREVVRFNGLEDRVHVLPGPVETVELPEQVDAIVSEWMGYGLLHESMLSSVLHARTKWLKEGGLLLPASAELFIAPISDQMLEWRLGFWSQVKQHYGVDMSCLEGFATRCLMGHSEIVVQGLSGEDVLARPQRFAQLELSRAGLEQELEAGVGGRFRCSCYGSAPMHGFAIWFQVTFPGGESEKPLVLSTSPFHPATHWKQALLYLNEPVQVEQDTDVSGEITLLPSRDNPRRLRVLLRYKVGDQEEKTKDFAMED

HEK293T cells = test: Toxicity to HEK293T cells seen in the cellular PRMT6 assay; assay type: cell-based; settings: 20 h
PRMT6 [2] = biological target: T1, PRMT6; test: Mass spectrometry analysis for assessing covalent binding; settings: PRMT6 incubated with compound for 2 h
Method in brief: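 Purified PRMT6 incubated with a 20-fold molar excess of test compound at room temperature, then acidified with 0.1% trifluoroacetic acid (aq.). Sample separated by HPLC on a 5–95% acetonitrile/water gradient and analysed by electrospray-ionisation time-of-flight mass spectrometry for mass shifts indicating covalent adducts.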

PNT2 = test: Cell viability assay; assay type: cell-based; settings: PNT2, up to 10 μM, 3 days treatment
Method in brief: as §1

PRMT6 [3] = biological target: T1, PRMT6; test: Methyltransferase selectivity panel: PRMT6; assay type: biochemical; settings: at 1 and 10 μM
Method in brief: (§2)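 Panel of 33 methyltransferases (8 PRMTs, 21 PKMTs, 3 DNMTs, 1 RNA methyltransferase) run by an earlier published protocol. Test compound at 1 μM and 10 μM; n = 3.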

MCF-7 = test: Cell viability assay; assay type: cell-based; settings: MCF-7, up to 10 μM, 3 days treatment
Method in brief: as §1

[4] = system: other 32 methyltransferases (PRMTs, PKMTs, DNMTs, RNA methyltransferase); test: Methyltransferase selectivity panel: other 32 methyltransferases; assay type: biochemical; settings: at 1 and 10 μM
Method in brief: as §2

[5] = biological target: Flag-tagged PRMT6 in HEK293T cells (Homo sapiens, UniProt Q96LA8); test: Cellular PRMT6 assay; assay type: cell-based; settings: 20 h, up to 10 μM
Chain of Flag-tagged PRMT6 in HEK293T cells (Q96LA8 whole entry): as above

| decrease in the IC50 value after compound preincubation with PRMT6 (PRMT6 [1]; 2 h preincubation versus no incubation) | pattern of inhibition with respect to SAM cofactor and peptide substrate (PRMT6 [1]; 2 h preincubation, IC50 at various SAM or peptide concentrations) | covalent modification of PRMT6 (PRMT6 [2]) | inhibition of PRMT6 in methyltransferase panel (PRMT6 [3]) | inhibition of other 32 methyltransferases [4] | activity against PRMT6 (in words) (PRMT6 [1]) | reduction of cellular levels of H3R2me2a [5] | reduction of cellular levels of H4R3me2a [5] | Compound | toxicity (cell viability) (HEK293T) | toxicity to HEK293T cells (HEK293T cells; up to 10 μM) | toxicity (cell viability) (PNT2) | toxicity (cell viability) (MCF-7) | toxicity to HEK293T cells (HEK293T cells; at 30 μM) |
| --- | --- | --- | --- | --- | --- | --- | --- | --- | --- | --- | --- | --- | --- |
| more than 100 fold | noncompetitive | No covalent modification | potently inhibited | did not significantly inhibit |  |  |  | Cc1cc(C)cc([C@@H]2c3cc(C)ccc3NC(=O)CN2C(=O)c2ccc(Br)s2)c1 [(R)-2, 4-(5-bromothiophene-2-carbonyl)-5-(3,5-dimethylphenyl)-7-methyl-1,3,4,5-tetrahydro-2H-benzo[e][1,4]diazepin-2-one] | Neither (R)-2 nor (S)-2 showed any significant toxicity | did not show significant toxicity | Neither (R)-2 nor (S)-2 showed any significant toxicity | Neither (R)-2 nor (S)-2 showed any significant toxicity |  |
|  |  |  | did not significantly inhibit | did not significantly inhibit | inactive | did not significantly reduce | did not significantly reduce | Cc1cc(C)cc([C@H]2c3cc(C)ccc3NC(=O)CN2C(=O)c2ccc(Br)s2)c1 [(S)-2, 4-(5-bromothiophene-2-carbonyl)-5-(3,5-dimethylphenyl)-7-methyl-1,3,4,5-tetrahydro-2H-benzo[e][1,4]diazepin-2-one] | Neither (R)-2 nor (S)-2 showed any significant toxicity |  | Neither (R)-2 nor (S)-2 showed any significant toxicity | Neither (R)-2 nor (S)-2 showed any significant toxicity | significant toxicity |
